Reference: ChEMBL document CHEMBL1138564, “Microwave-induced synthesis and anti-microbial activities of 7,10,11,12-tetrahydrobenzo[c]acridin-8(9H)-one derivatives” (2009)
Values after ≈ are worked out from the molar mass of the structure shown. Active and inactive are the calls of the source. No cut-off for these calls is given here.

Legend:
[1] = test system: Trichoderma viride; experiment: Antimicrobial activity against Trichoderma viride NCIM 1195 at 500 ug/disk after 72 hrs by disk diffusion method; assay type: functional; details: NCIM 1195, 72 h, read-out: DIZ
In short: (§1)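 Fungal disc diffusion. 100 µl of suspension at 10⁶ CFU/ml was spread on Sabouraud's dextrose agar. Discs carrying test compound in DMSO were applied, with a DMSO-only disc as negative control. Plates were incubated at 27 °C for 72 h, and the zone of inhibition diameter was measured.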

[2] = test system: Aspergillus fumigatus; experiment: Antimicrobial activity against Aspergillus fumigatus NCIM 902 at 1000 ug/disk after 72 hrs by disk diffusion method; assay type: functional; details: NCIM 902, 72 h, read-out: DIZ
In short: (§2)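 Disc diffusion on Sabouraud's dextrose agar. 100 µl of fungal suspension at 10⁶ CFU/ml is spread on the plate. Discs carry test compounds at two loadings in DMSO; DMSO alone is the negative control. Clotrimazole disc is the positive reference. Plates are incubated at 27 °C for 72 h, and the zone of inhibition diameter is measured.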

[3] = test system: Aspergillus parasiticus; experiment: Antimicrobial activity against Aspergillus parasiticus NCIM 904 after 72 hrs by serial dilution method; assay type: functional; details: NCIM 904, 72 h
In short: (§3)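 MIC by broth dilution in Sabouraud's dextrose broth, only for fungi sensitive in disc diffusion. Two-fold serial dilutions of compounds are made in 1 ml broth per tube, range 3.9 to 1000. Inoculated tubes are incubated at 27 °C for 72 h.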

[4] = test system: Lipomyces lipofer; experiment: Antimicrobial activity against Lipomyces lipofer NCIM 3252 at 500 ug/disk after 72 hrs by disk diffusion method; assay type: functional; in short: as §2
[5] = test system: Aliivibrio fischeri; experiment: Antimicrobial activity against Vibrio fischeri NCIM 2154 at 500 ug/disk after 24 hrs by disk diffusion method; assay type: functional; details: NCIM 2154, 24 h, read-out: DIZ
In short: (§4)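 Disc diffusion. 100 µl of bacterial suspension at 10⁸ CFU/ml was spread on Mueller–Hinton agar. Discs loaded with test compound dissolved in DMSO were placed on the lawn, with a DMSO-only disc as negative control. Plates were incubated at 37 °C for 24 h, and the inhibition zone diameter was measured.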

[6] = test system: Aspergillus flavus; experiment: Antimicrobial activity against Aspergillus flavus NCIM 902 at 1000 ug/disk after 72 hrs by disk diffusion method; assay type: functional; details: NCIM 902, 72 h, read-out: DIZ; in short: as §2
[7] = test system: Staphylococcus; experiment: Antimicrobial activity against Staphylococcus albus NCIM 2178 at 500 ug/disk after 24 hrs by disk diffusion method; assay type: functional; details: NCIM 2178, 24 h, read-out: DIZ; in short: as §4
[8] = test system: Staphylococcus; experiment: Antimicrobial activity against Staphylococcus albus NCIM 2178 at 1000 ug/disk after 24 hrs by disk diffusion method; assay type: functional; details: NCIM 2178, 24 h, read-out: DIZ; in short: as §4
[9] = test system: Penicillium chrysogenum; experiment: Antimicrobial activity against Penicillium chrysogenum NCIM 707 at 1000 ug/disk after 72 hrs by disk diffusion method; assay type: functional; in short: as §2
[10] = test system: Pseudomonas aeruginosa; experiment: Antimicrobial activity against Pseudomonas aeruginosa NCIM 2200 at 500 ug/disk after 24 hrs by disk diffusion method; assay type: functional; details: NCIM 2200, 24 h, read-out: DIZ; in short: as §4
[11] = test system: Rhodotorula mucilaginosa; experiment: Antimicrobial activity against Rhodotorula rubra NCIM 3174 at 500 ug/disk after 72 hrs by disk diffusion method; assay type: functional; details: NCIM 3174, 72 h, read-out: DIZ; in short: as §1
[12] = test system: Aliivibrio fischeri; experiment: Antimicrobial activity against Vibrio fischeri NCIM 2154 after 24 hrs by serial dilution method; assay type: functional; details: NCIM 2154, 24 h
[13] = test system: Klebsiella aerogenes; experiment: Antimicrobial activity against Klebsiella aerogenes NCIM 2239 at 500 ug/disk after 24 hrs by disk diffusion method; assay type: functional; details: NCIM 2239, 24 h, read-out: DIZ
In short: (§5)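 Disc diffusion on Mueller–Hinton agar. 100 µl of bacterial suspension at 10⁸ CFU/ml is spread on the plate. Discs carry test compounds at two loadings, dissolved in DMSO; DMSO alone serves as negative control. Ofloxacin disc is the positive reference. Plates are incubated at 37 °C for 24 h, and the inhibition zone diameter is measured.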

[14] = test system: Bacillus cereus; experiment: Antimicrobial activity against Bacillus cereus NCIM 2155 at 500 ug/disk after 24 hrs by disk diffusion method; assay type: functional; details: NCIM 2155, 24 h, read-out: DIZ; in short: as §5
[15] = test system: Aspergillus fumigatus; experiment: Antimicrobial activity against Aspergillus fumigatus NCIM 902 at 500 ug/disk after 72 hrs by disk diffusion method; assay type: functional; in short: as §2
[16] = test system: Proteus vulgaris; experiment: Antimicrobial activity against Proteus vulgaris NCIM 2027 at 1000 ug/disk after 24 hrs by disk diffusion method; assay type: functional; details: NCIM 2027, 24 h, read-out: DIZ; in short: as §5
[17] = test system: Escherichia coli; experiment: Antimicrobial activity against Escherichia coli NCIM 2065 after 24 hrs by serial dilution method; assay type: functional; details: NCIM 2065, 24 h
In short: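 Broth dilution MIC in nutrient broth, run only for organisms found sensitive in disc diffusion. Compounds are two-fold serially diluted in 1 ml sterile broth per tube, spanning 3.9 to 1000. Inoculated tubes are incubated at 37 °C for 24 h.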

[18] = test system: Bacillus subtilis; experiment: Antimicrobial activity against Bacillus subtilis NCIM 2063 at 500 ug/disk after 24 hrs by disk diffusion method; assay type: functional; details: NCIM 2063, 24 h, read-out: DIZ; in short: as §5
[19] = test system: Aspergillus flavus; experiment: Antimicrobial activity against Aspergillus flavus NCIM 902 after 72 hrs by serial dilution method; assay type: functional; details: NCIM 535, 72 h, in the assay text read “NCIM 535” for “NCIM 902”; in short: as §3
[20] = test system: Lipomyces lipofer; experiment: Antimicrobial activity against Lipomyces lipofer NCIM 3252 at 1000 ug/disk after 72 hrs by disk diffusion method; assay type: functional; in short: as §2
[21] = test system: Salmonella typhimurium; experiment: Antimicrobial activity against Salmonella Typhimurium NCIM 2501 at 1000 ug/disk after 24 hrs by disk diffusion method; assay type: functional, Salmonella enterica subsp. enterica serovar Typhimurium; details: Salmonella enterica, NCIM 2501, 24 h; read-out: DIZ; in short: as §4
[22] = test system: Rhodococcus corynebacterioides; experiment: Antimicrobial activity against Corynebacterium rubrum NCIM 2252 at 1000 ug/disk after 24 hrs by disk diffusion method; assay type: functional; details: Rhodococcoides corynebacterioides, NCIM 2252, 24 h; read-out: DIZ; in short: as §5
[23] = test system: Aspergillus flavus; experiment: Antimicrobial activity against Aspergillus flavus NCIM 902 at 500 ug/disk after 72 hrs by disk diffusion method; assay type: functional; details: NCIM 902, 72 h, read-out: DIZ; in short: as §2
[24] = test system: Aspergillus parasiticus; experiment: Antimicrobial activity against Aspergillus parasiticus NCIM 904 at 500 ug/disk after 72 hrs by disk diffusion method; assay type: functional; details: NCIM 904, 72 h, read-out: DIZ; in short: as §2
[25] = test system: Trichoderma viride; experiment: Antimicrobial activity against Trichoderma viride NCIM 1195 after 72 hrs by serial dilution method; assay type: functional; details: NCIM 1195, 72 h
In short: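 MIC by broth dilution in Sabouraud's dextrose broth, run only on fungi found sensitive in the disc assay. Twofold serial dilutions were made in 1 ml broth per tube, covering 3.9 to 1000. Inoculated tubes were incubated at 27 °C for 72 h.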

[26] = test system: Escherichia coli; experiment: Antimicrobial activity against Escherichia coli NCIM 2065 at 1000 ug/disk after 24 hrs by disk diffusion method; assay type: functional; details: NCIM 2065, 24 h, read-out: DIZ; in short: as §5
[27] = test system: Escherichia coli; experiment: Antimicrobial activity against Escherichia coli NCIM 2065 at 500 ug/disk after 24 hrs by disk diffusion method; assay type: functional; details: NCIM 2065, 24 h, read-out: DIZ; in short: as §5
[28] = test system: Bacillus cereus; experiment: Antimicrobial activity against Bacillus cereus NCIM 2155 at 1000 ug/disk after 24 hrs by disk diffusion method; assay type: functional; details: NCIM 2155, 24 h, read-out: DIZ; in short: as §5
[29] = test system: Rhodococcus corynebacterioides; experiment: Antimicrobial activity against Corynebacterium rubrum NCIM 2252 at 500 ug/disk after 24 hrs by disk diffusion method; assay type: functional; details: Rhodococcoides corynebacterioides, NCIM 2252, 24 h; read-out: DIZ; in short: as §5
[30] = test system: Penicillium chrysogenum; experiment: Antimicrobial activity against Penicillium chrysogenum NCIM 707 at 500 ug/disk after 72 hrs by disk diffusion method; assay type: functional; in short: as §2
[31] = test system: Proteus vulgaris; experiment: Antimicrobial activity against Proteus vulgaris NCIM 2027 at 500 ug/disk after 24 hrs by disk diffusion method; assay type: functional; details: NCIM 2027, 24 h, read-out: DIZ; in short: as §5
[32] = test system: Trichoderma viride; experiment: Antimicrobial activity against Trichoderma viride NCIM 1195 at 1000 ug/disk after 72 hrs by disk diffusion method; assay type: functional; details: NCIM 1195, 72 h, read-out: DIZ; in short: as §1

SMILES: CC1(C)CC(=O)C2=C(C1)Nc1c(ccc3ccccc13)C2c1ccc(Cl)cc1 (configuration not stated)
- zone of inhibition at 500 µg/disc [1]: 7 mm
- zone of inhibition at 1000 µg/disc [2]: 8 mm
- MIC [3]: 3.9 µg/mL (≈ 10.1 µM)
- diameter of the inhibition zone (DIZ) [4]: inactive
- zone of inhibition at 500 µg/disc [5]: 7 mm
- zone of inhibition at 1000 µg/disc [6]: 8 mm
- zone of inhibition at 500 µg/disc [7]: 7 mm
- zone of inhibition at 1000 µg/disc [8]: 9 mm
- diameter of the inhibition zone (DIZ) [9]: inactive
- zone of inhibition at 500 µg/disc [10]: 7 mm
- zone of inhibition at 500 µg/disc [11]: 9 mm
- MIC [12]: 62.5 µg/mL (≈ 161 µM)
- zone of inhibition at 500 µg/disc [13]: 8 mm
- zone of inhibition at 500 µg/disc [14]: 10 mm
- diameter of the inhibition zone (DIZ) [15]: inactive
- zone of inhibition at 1000 µg/disc [16]: 10 mm
- MIC [17]: 62.5 µg/mL (≈ 161 µM)
- zone of inhibition at 500 µg/disc [18]: 8 mm
- MIC [19]: 125 µg/mL (≈ 322 µM)
- diameter of the inhibition zone (DIZ) [20]: inactive
- zone of inhibition at 1000 µg/disc [21]: 11 mm
- zone of inhibition at 1000 µg/disc [22]: 10 mm
- zone of inhibition at 500 µg/disc [23]: 7 mm
- zone of inhibition at 500 µg/disc [24]: 12 mm
- MIC [25]: 62.5 µg/mL (≈ 161 µM)
- zone of inhibition at 1000 µg/disc [26]: 9 mm
- zone of inhibition at 500 µg/disc [27]: 7 mm
- zone of inhibition at 1000 µg/disc [28]: 13 mm
- zone of inhibition at 500 µg/disc [29]: 7 mm
- diameter of the inhibition zone (DIZ) [30]: inactive
- zone of inhibition at 500 µg/disc [31]: 9 mm
- zone of inhibition at 1000 µg/disc [32]: 9 mm
